pIC50: −log10 of the molar value. Where two headings read alike, the source gives them in different places.
Key:
human TMEM16A [1] = biological target: T1, human TMEM16A (Homo sapiens, UniProt Q5XXA6, DEL476-501); details: read-out: IC50, short-circuit current assay of TMEM16A function; as reported previously; cited from earlier work
T1 sequence (Q5XXA6 with tags, fused parts or gaps isoform Q5XXA6-5 DEL539-564): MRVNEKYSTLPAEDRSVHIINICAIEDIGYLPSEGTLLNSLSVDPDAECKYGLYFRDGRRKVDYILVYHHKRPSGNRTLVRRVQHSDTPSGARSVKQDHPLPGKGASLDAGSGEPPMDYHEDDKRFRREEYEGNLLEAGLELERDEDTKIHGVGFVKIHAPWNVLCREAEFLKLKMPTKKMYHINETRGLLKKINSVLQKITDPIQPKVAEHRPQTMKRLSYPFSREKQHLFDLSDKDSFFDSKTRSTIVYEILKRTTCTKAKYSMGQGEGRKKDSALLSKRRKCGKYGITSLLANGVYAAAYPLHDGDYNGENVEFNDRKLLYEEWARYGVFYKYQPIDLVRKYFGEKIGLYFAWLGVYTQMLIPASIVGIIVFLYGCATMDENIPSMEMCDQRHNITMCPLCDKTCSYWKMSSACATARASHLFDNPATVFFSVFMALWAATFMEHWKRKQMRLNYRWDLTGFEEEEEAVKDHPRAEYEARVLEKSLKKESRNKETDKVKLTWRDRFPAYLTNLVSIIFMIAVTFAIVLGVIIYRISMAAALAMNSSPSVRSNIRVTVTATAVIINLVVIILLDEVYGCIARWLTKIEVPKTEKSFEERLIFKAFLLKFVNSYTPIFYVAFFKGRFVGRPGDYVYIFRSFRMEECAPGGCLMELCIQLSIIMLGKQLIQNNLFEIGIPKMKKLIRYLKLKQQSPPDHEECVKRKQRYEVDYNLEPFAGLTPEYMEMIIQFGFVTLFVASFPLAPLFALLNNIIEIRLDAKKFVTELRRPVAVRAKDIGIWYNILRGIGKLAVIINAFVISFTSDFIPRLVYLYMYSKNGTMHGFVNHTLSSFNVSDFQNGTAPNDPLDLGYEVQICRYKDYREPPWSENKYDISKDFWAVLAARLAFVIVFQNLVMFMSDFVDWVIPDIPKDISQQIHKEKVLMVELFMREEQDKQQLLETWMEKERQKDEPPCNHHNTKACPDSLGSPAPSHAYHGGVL

human TMEM16A [2] = biological target: T1, human TMEM16A; assay: TMEM16A functional assay; type: cell-based; details: for TMEM16A inhibition activity on initial testing: tested at 10 µM, fluorescence plate reader assay
Method in brief: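 FRT cells stably co-expressing human TMEM16A (abc isoform) and YFP-H148Q/I152L/F46L, assayed 24 h after plating. Wells washed twice with PBS; test compound added in DMSO for 10 min. Fluorescence read every 400 ms: 2 s baseline, 140 mM iodide added at 2 s, then 70 mM iodide containing 300 µM ATP at 6.4 s. Initial iodide influx rate fitted by non-linear regression. Screen at 10 µM; IC50 from concentration-inhibition data.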

human TMEM16A [3] = biological target: T1, human TMEM16A; assay: Short-circuit current assay in FRT-TMEM16A cells; type: cell-based
Method in brief: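 FRT cells stably expressing human TMEM16A, grown on Snapwell inserts and mounted in Ussing chambers. Basolateral membrane permeabilized with amphotericin B (250 µg/ml, 30 min). Chloride gradient: HCO3-buffered basolateral solution; apical 120 mM NaCl replaced by Na gluconate. 37 °C, 95% O2/5% CO2, 10-min stabilization. Test compound added apically 5 min before activation by 100 µM ATP. IC50 from short-circuit current concentration-dependence.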

Row | pIC50 (human TMEM16A [2]) | TMEM16A inhibition activity on initial testing (human TMEM16A [2]) | pIC50 (human TMEM16A [3]) | SMILES | pIC50 (human TMEM16A [1])
1 | – | – | – | CCc1c(C)nc(SCC(=O)Nc2nc(-c3ccc(OC)cc3)cs2)[nH]c1=O [Compound T16Ainh-A01] | ~6.00
2 | 5.46 | measurable activity | ~6.00 | CCc1c(C)nc(SCC(=O)Nc2nc(-c3cccs3)cs2)nc1O [Compound 9bo, 2-(5-Ethyl-4-hydroxy-6-methyl-pyrimidin-2-ylsulfanyl)-N-(4-thiophen-2-yl-thiazol-2-yl)-acetamide] | –
3 | 5.21 | measurable activity | – | Cc1c(O)nc(SCC(=O)Nc2nc(-c3ccccc3)cs2)nc1C(F)(F)F [Compound 9ao, 2-(4-Hydroxy-5-methyl-6-trifluoromethyl-pyrimidin-2-ylsulfanyl)-N-(4-phenyl-thiazol-2-yl)-acetamide] | –
4 | 5.54 | measurable activity | ~5.52 | Cc1nc(SCC(=O)Nc2nc(-c3cccs3)cs2)nc(O)c1C [Compound 9bs, 2-(4-Hydroxy-5,6-dimethyl-pyrimidin-2-ylsulfanyl)-N-(4-thiophen-2-yl-thiazol-2-yl)-acetamide] | –
